The values that follow come from ChEMBL document CHEMBL4680290, “Design, synthesis and biological evaluation of novel chalcone-like compounds as potent and reversible pancreatic lipase inhibitors” (Bioorg Med Chem, 2021).

The term half-life denotes the time needed for the level to fall by half in the phase considered. One may read the IC50 as the concentration that gives 50% inhibition. The low end stands for higher potency, the high end for lower potency. By Ki is commonly meant a measure of affinity in units of concentration, obtained from inhibition or displacement.

Test system in one data set: not listed separately
Kind of data set: Metabolic stability in human liver microsomes assessed as half life in Phase I metabolic system at 10 uM measured by LC-UV method. It counts as ADME, Microsome. In outline: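 Phase I incubation with human liver preparations, compound or testosterone control at 10 μM final. Remaining compound quantified by LC-UV (ODS column, 40 °C, acetonitrile/0.2% formic acid water gradient, 0.4 mL/min, detection 370 nm) to give in vitro half-life.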
On to `COc1cc(/C=C2\Cc3ccc(N(CCCCCCCCCCCCO)CCCCCCCCCCCCO)cc3C2=O)ccc1O`, for which the half-life at 10 µM amounted to 3.68 h.

For a further data set, the target named is T1, Pancreatic triacylglycerol lipase (Sus scrofa, UniProt P00591).
T1 sequence (P00591 whole entry): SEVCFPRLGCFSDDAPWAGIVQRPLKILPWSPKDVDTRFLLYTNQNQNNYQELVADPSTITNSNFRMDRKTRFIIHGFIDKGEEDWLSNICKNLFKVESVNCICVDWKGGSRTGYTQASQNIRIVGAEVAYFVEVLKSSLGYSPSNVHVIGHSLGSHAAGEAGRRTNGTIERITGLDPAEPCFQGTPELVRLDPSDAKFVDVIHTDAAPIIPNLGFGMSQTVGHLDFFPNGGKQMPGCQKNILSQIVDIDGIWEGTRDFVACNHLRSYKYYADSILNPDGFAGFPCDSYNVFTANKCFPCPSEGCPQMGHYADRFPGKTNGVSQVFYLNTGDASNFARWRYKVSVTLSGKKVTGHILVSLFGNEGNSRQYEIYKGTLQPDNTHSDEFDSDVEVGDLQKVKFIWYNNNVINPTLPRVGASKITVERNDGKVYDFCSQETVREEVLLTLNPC
Put plainly: Inhibition of porcine pancreatic lipase preincubated for 10 mins followed by 4-MUO addition and measured at 60 sec interval for 40 mins by multi plate micro plate reader. In outline: (§1)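 Porcine pancreatic lipase (type II) at 0.01 mg/mL final in 0.1 M citrate phosphate buffer pH 7.4 with inhibitor at various concentrations, vortexed, preincubated 10 min at 37 °C. Reaction started with 4-MUO, and fluorescence of released 4-MU read on a microplate reader. IC50 obtained by nonlinear regression; mean ± SD of triplicates.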
Take `CCN(CC)c1ccc2c(c1)C(=O)/C(=C/c1ccc(O)c(OC)c1)C2`: the IC50 is 1.69 µM.

`C=CCCCCCCCCNc1ccc2c(c1)C(=O)/C(=C/c1ccc(O)c(OC)c1)C2` came in with an IC50 of 84.1 µM.

The compound `C=CCCCCN(CCCCC=C)c1ccc2c(c1)C(=O)/C(=C/c1ccc(O)c(OC)c1)C2` showed an IC50 of 2.09 µM.

In turn, `COc1cc(OC)c(/C=C2\Cc3ccc(O)cc3C2=O)c(OC)c1` had a half-maximal inhibitory concentration (IC50) of 20.7 µM.

As for `COc1cc(/C=C2\Cc3ccc(NCCC(C)CCCC(C)C)cc3C2=O)ccc1O` (stereo unspecified), the IC50 turned out to be 2.52 µM.

For the compound `C=CCCCCCCCCN(CCCCCCCCC=C)c1ccc2c(c1)C(=O)/C(=C/c1ccc(O)c(OC)c1)C2`, the midpoint of inhibition, the IC50, lay at 0.58 µM.

In turn, `COc1ccc(/C=C2\Cc3ccc(O)cc3C2=O)c(OC)c1` showed an IC50 of 24.8 µM.

In the case of `COc1cc(/C=C2\Cc3ccc(N4CCCCC4)cc3C2=O)ccc1O`, the IC50 worked out at 3.32 µM.

Compound `CCCOc1ccc2c(c1)C(=O)/C(=C/c1ccc(O)c(OC)c1)C2` displayed an IC50 of 2.54 µM. The IC50 values of the last two compounds are within 1.5-fold of each other.

On to `O=C1/C(=C/c2cccc(Br)c2)Cc2ccc(O)cc21`, for which the IC50 is 14.8 µM.

`COc1cc(/C=C2\Cc3ccc(O)cc3C2=O)ccc1O` yielded an IC50 of 10.4 µM.

In turn, `COc1cc(/C=C2\Cc3ccc(O)cc3C2=O)cc(OC)c1OC` registered an IC50 of 14.8 µM.

`O=C1/C(=C/c2ccc(Cl)c(Cl)c2)Cc2ccc(O)cc21` had an IC50 of 75.4 µM.

In turn, `COc1cc(/C=C2\Cc3ccc(N4CCCC4)cc3C2=O)ccc1O` displayed an IC50 of 3.5 µM.

Turning to `COc1cc(/C=C2\Cc3ccccc3C2=O)ccc1O`, the midpoint of inhibition, the IC50, lay at 6.94 µM.

For `O=C1/C(=C/c2ccc(F)cc2)Cc2ccc(O)cc21`, half-maximal inhibition (IC50) was put at 32.7 µM.

In the case of `O=C1/C(=C/c2ccc(Br)cc2)Cc2ccc(O)cc21`, the IC50 came out at 75.6 µM.

For the compound `C=CCCCCNc1ccc2c(c1)C(=O)/C(=C/c1ccc(O)c(OC)c1)C2`, the IC50 amounted to 25.1 µM.

The compound `COc1cc(/C=C2\Cc3ccc(NCCCCCCCCCCCCO)cc3C2=O)ccc1O` returned an IC50 of 0.68 µM.

The compound `O=C1/C(=C/c2ccc(O)cc2)Cc2ccc(O)cc21` registered an IC50 above 100 µM.

`COc1ccc2c(c1)C(=O)/C(=C/c1ccc(O)c(OC)c1)C2`: the IC50 came out at 37.1 µM.

`COc1cc(/C=C2\Cc3ccc(OC(C)C)cc3C2=O)ccc1O` had an IC50 of 8.61 µM.

As to `O=C1/C(=C/c2ccccc2Br)Cc2ccc(O)cc21`, the IC50 was 28.9 µM.

For `COc1cc(/C=C2\Cc3ccc(N(CCCCCCCCCCCCO)CCCCCCCCCCCCO)cc3C2=O)ccc1O`, the IC50 was 0.33 µM.

The compound `O=C(/C=C/c1ccccc1)c1ccccc1` [CHALCONE] displayed an IC50 of 84.4 µM.

`COc1cc(/C=C2\Cc3ccc(N)cc3C2=O)ccc1O` yielded a half-maximal inhibitory concentration (IC50) of 12.4 µM.

As to `COc1cc(/C=C2\Cc3ccc(N(CCC(C)CCCC(C)C)CCC(C)CCCC(C)C)cc3C2=O)ccc1O` (stereo unspecified), the IC50 is 0.83 µM.

For the compound `O=C1/C(=C/c2ccccc2Cl)Cc2ccc(O)cc21`, the IC50 was above 100 µM.

Compound `O=C1/C(=C/c2ccc(O)cc2)Cc2ccccc21` displayed an IC50 of 14.9 µM.

As to `O=C1/C(=C/c2ccccc2F)Cc2ccc(O)cc21`, the IC50 is above 100 µM.

In the case of `COc1cc(OC)c(OC)cc1/C=C1\Cc2ccc(O)cc2C1=O`, the IC50 was 35 µM.

Test system in the next data set: not listed separately
Put plainly: Metabolic stability in artificial intestinal fluids assessed as half life at 100 uM by LC-UV method. A digest of the protocol: (§2)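 Artificial gastric or intestinal fluid (800 μL) prewarmed 3 min at 37 °C, then compound added to 100 μM final. Aliquots taken at 0, 0.5, 1, 2 and 4 h and quenched with equal volume of ice-cold acetonitrile. Half-life derived from remaining compound.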
For the compound `COc1cc(/C=C2\Cc3ccc(N(CCCCCCCCCCCCO)CCCCCCCCCCCCO)cc3C2=O)ccc1O`, the T1/2 is above 4 h.

Test system in another data set: not listed separately
Put plainly: Metabolic stability in human liver microsomes assessed as half life in Phase II metabolic system at 10 uM measured by LC-UV method. The class given is ADME, Microsome. In outline:
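Phase II system of human liver preparations, compound at 10 μM final. Remaining compound measured by UFLC-UV on an ODS column (2.1 × 150 mm, 2.2 μm) at 40 °C and 0.4 mL/min, with an acetonitrile / water (0.2% formic acid) gradient, detection at 370 nm. Half-life reported.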
A general note: Liver microsomes are vesicles of endoplasmic reticulum, rich in cytochrome P450 enzymes.
Regarding `O=c1ccc2ccc(O)cc2o1` [UMBELLIFERONE], the half-life at 10 µM stood at 0.258 h.

Turning to `COc1cc(/C=C2\Cc3ccc(N(CCCCCCCCCCCCO)CCCCCCCCCCCCO)cc3C2=O)ccc1O`, the half-life at 10 µM was 1.95 h.

Molecular target in another data set: not listed separately
Put plainly: Inhibition of porcine pancreatic lipase type 2. Also noted: species or system Sus scrofa. In outline: as §1
Turning to `CC(C)=CCc1c(O)ccc(C(=O)/C=C/c2ccc(O)cc2O)c1O` [MORACHALCONE A], the IC50 came to 6.2 µM.

The compound `CC(C)=CCc1c(O)ccc(C(=O)/C=C/c2ccc(O)cc2)c1O` [ISOBAVACHALCONE] came in with an IC50 of 3.3 µM.

The compound `O=C1/C(=C/c2ccccc2)Cc2ccccc21` returned an IC50 of 22.5 µM. This IC50 is about 6.8-fold higher than that of the compound before.

`CC(C)=CCc1cc(C(=O)/C=C/c2ccc(O)cc2)c(O)cc1O` [BROUSSOCHALCONE B] came in with an IC50 of 5.7 µM.

The target of a further data set is T1, Pancreatic triacylglycerol lipase. Kind of data set: Mixed type inhibition of porcine pancreatic lipase using 4MUO as substrate by Lineweaver-Burk plot analysis. In outline: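 Kinetics of porcine pancreatic lipase with varied 4-MUO concentrations and increasing inhibitor doses, otherwise as in the standard assay (0.01 mg/mL enzyme, citrate phosphate pH 7.4, 37 °C, 4-MU fluorescence read-out). Inhibition mode and Ki taken from inhibition kinetic plots and Lineweaver-Burk plots, with a secondary plot of slopes. Nonlinear regression; mean ± SD of triplicates.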
For the compound `COc1cc(/C=C2\Cc3ccc(N(CCCCCCCCCCCCO)CCCCCCCCCCCCO)cc3C2=O)ccc1O`, the Ki is 0.12 µM.

Test system in a further data set: not listed separately
Put plainly: Metabolic stability in artificial gastrointestinal fluids assessed as half life at 100 uM by LC-UV method. A digest of the protocol: as §2
As to `COc1cc(/C=C2\Cc3ccc(N(CCCCCCCCCCCCO)CCCCCCCCCCCCO)cc3C2=O)ccc1O`, the T1/2 amounted to 3.89 h.
